The record followed here is paper PMC9044438 (Cell reports, 2022).

In the test the test system is HCT116 cells. Put plainly: RNA-seq of nuclear RNA from HCT116 cells electroporated with peptide. Type of test: cell-based, human. To be noted: 10 μM Nutlin-3a, 3 h, versus DMSO. The method, boiled down:
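HCT116 cells were trypsinized and electroporated with 0 or 10 μM peptide into antibiotic-free McCoy's 5A (serum-free in the second run). They then went to medium with 0.1% DMSO or 10 μM Nutlin-3a, plus 200 nM peptide in peptide wells, for 3 h at 37°C. Nuclei were isolated in 0.5% NP-40 lysis buffer, and nuclear RNA was TRIzol-extracted with extra phenol/chloroform cleanup.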

For `COc1ccc(C2=N[C@@H](c3ccc(Cl)cc3)[C@@H](c3ccc(Cl)cc3)N2C(=O)N2CCNC(=O)C2)c(OC(C)C)c1` [Nutlin-3a], the “expression of p53 target genes” value is recorded as “induced expression of p53 target genes”.
